Calls of active or inactive are those of the source. The rule behind the calls is not given here.
Key:
RAW264.7 [1] = test: Antiinflammatory activity in mouse RAW264.7 cells assessed as LPS-induced nitric oxide level at 20 uM preincubated for 1 hr followed by LPS treatment and measured after 23 hrs by Griess reagent based assay (reference value: 96.06 to 102.81%); type: functional
In short: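 RAW264.7 cells seeded at 1 × 10^5/mL and left overnight. Compound (20 μM) added 1 h before LPS at 1 μg/mL, then 23 h more incubation. Nitrite in supernatant read with Griess reagent at 540 nm and expressed as NO relative to the LPS-only wells (%).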

L02 = test: Cytotoxicity against human LO2 cells assessed as cell viability at 20 uM measured after 24 hrs by MTT assay; type: cell-based; details: l02, 24 h
In short: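 LO2 human liver cells (1.5–5 × 10^3 per well) seeded overnight, then exposed to compound for 24 h. MTT (5 mg/mL stock) added for 2–4 h at 37 °C. Formazan dissolved in DMSO and absorbance read at 570 nm. Three replicate experiments.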

[2] = molecular target: Transcription factor p65 (Mus musculus) (UniProt Q04207); test: Inhibition of LPS-induced NF-kappaB p65 translocation in mouse RAW264.7 cells incubated for 22 hrs by DAPI staining based laser scanning confocal microscopic analysis; type: cell-based
In short: (§1)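 RAW264.7 cells (2×10^4/well) seeded overnight and stimulated for 2 h with Con A (0.6 μM) or LPS (1 μg/mL), then compound at various concentrations for 22 h. Cells fixed in paraformaldehyde, permeabilized with Triton X-100 and blocked in BSA. Stained with anti-p65 and FITC secondary antibody, nuclei with DAPI; imaged by confocal microscopy.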

Mus musculus [3] = test: Antiinflammatory activity in mouse model of Con-A induced autoimmune hepatitis assessed as of MDSC accumulation at 100 mg/kg by flow cytometry analysis (reference value: 11.31%); type: functional
In short: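 Female BALB/c mice given Con A 20 mg/kg i.v. plus compound 100 mg/kg i.p. (PEG 400/saline vehicle), livers taken at 12 h. Liver single-cell suspensions prepared by mechanical disruption and 1 mg/mL collagenase I digestion, with red cells lysed. 1×10^6 cells stained for CD11b and Gr-1; MDSC percentage determined by flow cytometry.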

Mus musculus [4] = species on record: Mus musculus; test: Hepatoprotective activity in mouse model of Con-A induced autoimmune hepatitis assessed as reduction in Con-A induced CD4-positive cells infiltration by […] microscopic analysis; type: functional, organism-based
In short: (§2)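 Livers collected 12 h after Con A 20 mg/kg i.v. plus compound 100 mg/kg i.p. Tissue formalin-fixed, paraffin-embedded and cut into 4–5 μm sections. Sections stained with H&E for light microscopy; further sections immunostained for CD4, CD11b and F4/80 and imaged by fluorescence microscopy.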

RAW264.7 [5] = test: Antiinflammatory activity against mouse RAW264.7 assessed as decrease in Con-A induced TNF-alpha mRNA expression level at 1 uM measured after 22 hrs by RT-PCR analysis; type: functional, cell-based
In short: (§3)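 RAW264.7 macrophages (DMEM, 10% FBS, 37 °C, 5% CO2) pretreated with Con A for 2 h, then compound at 1 μM for a further 22 h. mRNA quantified by SYBR real-time PCR (95 °C 30 s; 40 cycles of 95 °C 5 s, 60 °C 20 s), normalized to GAPDH, run in triplicate; mean ± SD, n=5.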

Mus musculus [6] = species on record: Mus musculus; test: Hepatoprotective activity in mouse model of Con-A induced autoimmune hepatitis assessed as decrease in necrosis of hepatocytes by H and E staining based […] microscopic analysis; type: functional, organism-based; in short: as §2
Mus musculus [7] = test: Antiinflammatory activity in mouse model of Con-A induced autoimmune hepatitis assessed as decrease in serum AST level at 100 mg/kg, ip measured after 12 hrs relative to control; type: functional; parameters: scale not given: the % may be the effect or the level left
In short: (§4)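 Female BALB/c mice, 6–8 weeks old, SPF housing. Con A 20 mg/kg given i.v., then compound 100 mg/kg i.p. in 40% PEG 400/60% saline; model group received vehicle. Killed at 12 h. Plasma ALT and AST measured on an automatic analyzer. Mean ± SD, n=5; ANOVA with Tukey's test.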

RAW264.7 [8] = test: Antiinflammatory activity against mouse RAW264.7 assessed as decrease in Con-A induced INF-gamma mRNA expression level at 1 uM measured after 22 hrs by RT-PCR analysis; type: functional, cell-based; in short: as §3
Mus musculus [9] = test: Antiinflammatory activity in mouse model of Con-A induced autoimmune hepatitis assessed as decrease in serum ALT level at 100 mg/kg, ip measured after 12 hrs relative to control; type: functional; parameters: scale not given: the % may be the effect or the level left; in short: as §4
Mus musculus [10] = species on record: Mus musculus; test: Hepatoprotective activity in mouse model of Con-A induced autoimmune hepatitis assessed as reduction in Con-A induced F4/80-positive cells infiltration by […] microscopic analysis; type: functional, organism-based; in short: as §2
Mus musculus [11] = species on record: Mus musculus; test: Hepatoprotective activity in mouse model of Con-A induced autoimmune hepatitis assessed as reduction in Con-A induced CD11b-positive cells infiltration by […] microscopic analysis; type: functional, organism-based; in short: as §2
RAW264.7 [12] = test: Antiinflammatory activity against mouse RAW264.7 assessed as decrease in Con-A induced […] IL-10 expression level at 1 uM measured after 22 hrs by RT-PCR analysis; type: functional, cell-based; in short: as §3
RAW264.7 [13] = test: Antiinflammatory activity against mouse RAW264.7 assessed as decrease in Con-A induced IL-6 mRNA expression level at 1 uM measured after 22 hrs by RT-PCR analysis; type: functional, cell-based; in short: as §3
[14] = molecular target: Transcription factor p65 (Mus musculus) (UniProt Q04207); test: Inhibition of Con A-induced NF-kappaB p65 translocation in mouse RAW264.7 cells incubated for 22 hrs by DAPI staining based laser scanning confocal microscopic analysis; type: cell-based; in short: as §1
RAW264.7 [15] = test: Inhibition of MCP-1 mediated chemotaxis in mouse RAW264.7 cells at 20 uM measured after 3 hrs by light microscopic analysis relative to control; type: functional; details: for inhibition at 20 µM: RAW264.7, 3 h
In short: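 RAW264.7 cells serum-starved for 3 h, then placed in the upper Transwell chamber in 0.5% BSA medium with compound (20 μM) or DMSO. Lower chamber held 200 ng/mL MCP-1. After 3 h at 37 °C, migrated cells fixed, crystal violet-stained and counted in randomly chosen fields. Inhibitory rate = 1 − N1/(N1+N2); three chambers per condition.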

Transcription factor p65 (Mus musculus), sequence (Q04207 whole entry): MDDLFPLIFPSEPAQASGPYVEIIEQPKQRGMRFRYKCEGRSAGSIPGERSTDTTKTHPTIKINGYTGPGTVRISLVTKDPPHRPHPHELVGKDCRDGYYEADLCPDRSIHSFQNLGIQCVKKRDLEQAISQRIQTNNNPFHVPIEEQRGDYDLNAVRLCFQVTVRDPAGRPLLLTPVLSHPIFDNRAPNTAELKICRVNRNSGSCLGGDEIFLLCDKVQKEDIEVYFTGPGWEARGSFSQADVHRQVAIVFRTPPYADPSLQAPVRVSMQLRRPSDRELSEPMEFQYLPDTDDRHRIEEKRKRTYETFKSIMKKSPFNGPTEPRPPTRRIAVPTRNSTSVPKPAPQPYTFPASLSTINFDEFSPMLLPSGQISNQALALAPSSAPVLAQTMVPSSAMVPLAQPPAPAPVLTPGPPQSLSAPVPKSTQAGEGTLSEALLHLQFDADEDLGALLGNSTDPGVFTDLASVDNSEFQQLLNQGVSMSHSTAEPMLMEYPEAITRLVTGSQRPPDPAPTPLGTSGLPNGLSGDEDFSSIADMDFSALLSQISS

SMILES	Activity (RAW264.7 [1]) [%]	Activity (L02)	other results
CC(=O)Nc1cc(-c2ccccc2C(F)(F)F)cn2c(C)nnc12	42.36	Non-Toxic	–
CC(=O)Nc1cc(-c2cccc(OC(F)(F)F)c2)cn2c(C)nnc12	49.52	Non-Toxic	–
COc1ccc(F)cc1-c1cc(NC(=O)c2c(F)cccc2F)c2nnc(C)n2c1	61.96	Non-Toxic	–
CCS(=O)(=O)Nc1cccc(-c2cc(NC(C)=O)c3nnc(C)n3c2)c1	64.96	Non-Toxic	–
CCS(=O)(=O)Nc1cc(-c2cc(C)ccc2OC)cn2c(C)nnc12	45.48	Non-Toxic	–
CCOc1ccc(C(=O)Nc2cc(-c3cc(F)ccc3OC)cn3c(C)nnc23)cc1	28.01	Non-Toxic	inhibition [2]: Dose-dependent effect; Activity (Mus musculus [3]): 8.39%; Activity (Mus musculus [4]): Active; Activity (RAW264.7 [5]): Active; Activity (Mus musculus [6]): Active; Activity (Mus musculus [7]): 52.52%; Activity (RAW264.7 [8]): Active; Activity (Mus musculus [9]): 65.39%; Activity (Mus musculus [10]): Active; Activity (Mus musculus [11]): Active; Activity (RAW264.7 [12]): Active; Activity (RAW264.7 [13]): Active; Activity [14]: Dose-dependent effect; inhibition at 20 µM (RAW264.7 [15]): 52.6%
COc1ncccc1-c1cc(NC(=O)C2CCCCC2)c2nnc(C)n2c1	49.99	Non-Toxic	–
CC(=O)Nc1cc(-c2ccccc2-c2ccccc2)cn2c(C)nnc12	49.03	Non-Toxic	–
CCOc1cc(F)ccc1-c1cc(NC(=O)C2CCCCC2)c2nnc(C)n2c1	37.8	Non-Toxic	inhibition (RAW264.7 [15]): Active
CC(=O)Nc1cc(-c2cc(Cl)ccc2OCc2ccccc2)cn2c(C)nnc12	27.05	Non-Toxic	–
CCOc1cc(F)ccc1-c1cc(NS(=O)(=O)CC)c2nnc(C)n2c1	34.85	Non-Toxic	–
CCS(=O)(=O)Nc1cc(-c2cccc(C(F)(F)F)c2)cn2c(C)nnc12	27.18	Non-Toxic	–
Cc1nnc2c(NC(=O)c3ccc(F)cc3)cc(-c3ccc(Cl)cc3)cn12	42.88	Non-Toxic	–
CCS(=O)(=O)Nc1cccc(-c2cc([N+](=O)[O-])c3nnc(C)n3c2)c1	26.74	Non-Toxic	–
CC(=O)Nc1cc(-c2ccccc2)cn2c(C)nnc12	44.71	Non-Toxic	–
CCS(=O)(=O)Nc1cc(-c2cc(Cl)ccc2OCc2ccccc2)cn2c(C)nnc12	26.01	Non-Toxic	inhibition (RAW264.7 [15]): Active
CCS(=O)(=O)Nc1cc(-c2ccccc2)cn2c(C)nnc12	44.44	Non-Toxic	–
CCS(=O)(=O)Nc1cc(-c2ccccc2OCc2ccccc2)cn2c(C)nnc12	72.57	Non-Toxic	–

SMILES	Activity (RAW264.7 [1]) [%]	Activity (L02)	other results
CCCOc1ccc(Cl)cc1-c1cc(NC(=O)c2ccccc2F)c2nnc(C)n2c1	77.73	Non-Toxic	–
CC(=O)Nc1cc(-c2ccccc2Cl)cn2c(C)nnc12	48.41	Non-Toxic	–
COc1ccc(F)cc1-c1cc(NC(=O)c2ccc(OCc3ccccc3)cc2Cl)c2nnc(C)n2c1	32.06	Non-Toxic	–
Cc1nnc2c(NC(=O)c3cccc(C(F)(F)F)c3)cc(-c3ccc(Cl)cc3)cn12	30.98	Non-Toxic	–
COc1ccc(C)cc1-c1cc(NC(C)=O)c2nnc(C)n2c1	58.83	Non-Toxic	–
CC(=O)Nc1cc(-c2ccccc2F)cn2c(C)nnc12	83.06	Non-Toxic	–
CCOc1ccc(C)cc1-c1cc(NC(C)=O)c2nnc(C)n2c1	32.07	Non-Toxic	–
CCS(=O)(=O)Nc1cc(-c2ccccc2-c2ccccc2)cn2c(C)nnc12	62.68	Non-Toxic	–
CCS(=O)(=O)Nc1cccc(-c2cc(NS(=O)(=O)CC)c3nnc(C)n3c2)c1	41.19	Non-Toxic	–
CCS(=O)(=O)Nc1cc(-c2ccccc2Cl)cn2c(C)nnc12	152.42	Non-Toxic	–
CCS(=O)(=O)Nc1cc(-c2ccccc2C(F)(F)F)cn2c(C)nnc12	58.67	Non-Toxic	–
CCS(=O)(=O)Nc1cc(-c2cccnc2OC)cn2c(C)nnc12	49.93	Non-Toxic	–
O=C1NC(=O)/C(=C/c2ccc3nccnc3c2)S1	–	–	inhibition at 20 µM (RAW264.7 [15]): 40.5%
COc1cccc(-c2cc(NC(C)=O)c3nnc(C)n3c2)c1	55.3	Non-Toxic	–
CC(=O)Nc1cc(-c2ccc(CN3CCOCC3)cc2)cn2c(C)nnc12	42.4	Non-Toxic	–
CCCOc1ccc(Cl)cc1-c1cc(NC(C)=O)c2nnc(C)n2c1	49.05	Non-Toxic	–
COc1ncccc1-c1cc(NC(C)=O)c2nnc(C)n2c1	54.04	Non-Toxic	–
CCOc1cc(F)ccc1-c1cc(NC(C)=O)c2nnc(C)n2c1	65.85	Non-Toxic	–
